# High-throughput results deposited in PubChem by several laboratories.
# This is a sample that favours compounds with a hit; in the whole collection about 3.6% have one here.
# NS3 helicase inh: inhibitors of HCV NS3 helicase, primary screen, biochemical, Cy5 molecular beacon fluorescence; NS3 helicase DNA unwinding; inhibition, % at 10.9 µM; 290,000 tested, 0.56% active; AID 1800, 2009;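 active means inhibition above the mean of all tested compounds plus 3 SD, set per campaign, cut at about 35% in these data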;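 further: 0% = DMSO wells and 100% = thioflavine S control wells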
#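 Control set: DMSO versus 110 µM thioflavine S; Material: NS3 helicase fragment of HCV; Measured by: Cy5 fluorescence at 0 and 60 min, beacon hairpin quenching; Read-out basis: percent inhibition from t60/t0 fluorescence ratio; Times: reaction time 60 min, 25 °C; Repeats: single replicate; Compound dosing: single dose, 10.9 µM nominal final, DMSO 0.8% final.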
# EBNA-1 inhibitor: EBNA-1 DNA-binding inhibitors, primary screen, biochemical, fluorescence polarization | inhibition, % at 14.8 µM | 300,000 tested, 0.34% active; in the data active means inhibition above about 28%
# NR3A LBD binder: binders of NR3A ligand-binding domain, primary screen, biophysical, differential scanning fluorimetry, uHTS; Glutamate receptor ionotropic, NMDA 3A (GRIN3A) ligand-binding domain; NR3A LBD differential scanning fluorimetry, Tm shift; 0% = protein alone, 100% = glycine-bound protein; Tm shift relative to glycine control, % at 25 µM; 340,000 tested, 2.5% active; AID 1259313, 2017;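 active means melting temperature shift of at least 10% of the positive control shift, at one fixed dose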
# ZTA counter: ZTA (EBV) inhibition in EBNA-1 counter-screen | ZTA-DNA binding, fluorescence polarization | inhibition, % at 11 µM | 320,000 tested, 0.15% active | AID 2234; in the data active means inhibition above about 33%
# Target sequence (P03206 whole entry, looked up): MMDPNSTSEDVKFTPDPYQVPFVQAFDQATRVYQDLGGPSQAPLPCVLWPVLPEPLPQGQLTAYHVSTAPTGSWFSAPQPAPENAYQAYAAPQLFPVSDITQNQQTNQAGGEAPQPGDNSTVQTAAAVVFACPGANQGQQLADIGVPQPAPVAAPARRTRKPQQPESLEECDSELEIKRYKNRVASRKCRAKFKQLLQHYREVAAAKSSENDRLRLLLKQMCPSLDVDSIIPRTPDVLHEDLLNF
# FID counter: compounds displacing fluorescent DNA intercalator, primary screen, artefact control for HCV NS3 helicase inhibitor project, biochemical, FID fluorescence; 290,000 tested, 0.17% active; AID 1845, 2009; inhibition, % at 7.9 µM; DNA fluorescent intercalator displacement; in the data active means inhibition above about 37%;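 further: 0% = vehicle and 100% = reference compound; higher means more ethidium bromide displaced from hairpin DNA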
# FGF22 binding: binders of human FGF22 protein, primary screen, FGF22 synaptogenesis inhibitor project, biophysical, thermal shift, single point; recombinant FGF22 thermal shift, SYPRO orange fluorescence; percent of sucrose octasulfate shift, DMSO zero; activity (Tm shift, normalised), % at 9.99 µM; 340,000 tested, 1.5% active;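 active means mean Tm shift, scaled 0 neutral to 100 positive control, at about 1.3% or above, every replicate too, limit read from the data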
# Target sequence (Q9HCT0 whole entry, looked up): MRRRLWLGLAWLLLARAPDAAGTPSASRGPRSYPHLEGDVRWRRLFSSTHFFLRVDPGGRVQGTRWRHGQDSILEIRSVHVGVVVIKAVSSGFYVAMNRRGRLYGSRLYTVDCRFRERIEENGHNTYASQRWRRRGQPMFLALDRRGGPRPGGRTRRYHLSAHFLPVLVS
# Numbers without * were called inactive; x = not tested or not shown.
SMILES,NS3 helicase inh,EBNA-1 inhibitor,NR3A LBD binder,ZTA counter,FID counter,FGF22 binding
O=C(NCCC1=CCCCC1)Nc1ccc2nsnc2c1,-2,8,2,-5,-1,43*
Cc1ccc2nc(SC(C)C(=O)N3CC(C)OC(C)C3)[nH]c2c1 (stereo not given),0,0,-2,13,-2,43*
C[C@@H](NC(=O)C[C@H]1CC[C@H]2[C@@H](COC[C@@H](O)CN2Cc2cc(F)ccc2F)O1)c1ccccc1,x,x,x,x,x,0
Nc1nonc1-n1nnc(C(=O)N/N=C/c2ccc(OCc3ccccc3F)cc2)c1CNc1ccccc1,5,-4,34*,-9,-14,0
C[C@@H]1CN([C@H](C)CO)C(=O)c2cccc(NC(=O)c3ccncc3)c2O[C@@H]1CN(C)CC1CC1,x,x,x,x,x,0
O=S(=O)(Nc1nc2ccccc2nc1N1CCc2ccccc2C1)c1ccc(Cl)cc1,6,5,10,10,-10,x
COc1ccc(NC(=O)c2ccccc2)cc1,x,x,10,-10,x,0
Oc1c(Br)cc(Br)cc1CNc1cnc2ccccc2c1,-10,-12,24*,-3,-5,0
CC(C)(O)C#Cc1ccc(CNC[C@H]2O[C@@H](n3cnc(C(N)=O)n3)[C@H](O)[C@@H]2O)s1,x,x,11*,x,x,0
CC(C)CN1CCN(Cc2ccc3ncccc3c2)CC1CCO (stereo not given),1,3,0,8,5,44*
COc1cccc(/C=N/NC(=O)CCCC(=O)Nc2ccc(Br)cc2)c1,10,5,20*,-19,-3,x
C[C@@H]1CN([C@H](C)CO)C(=O)c2cc(NS(C)(=O)=O)ccc2O[C@@H]1CN(C)S(=O)(=O)c1cn(C)cn1,x,x,x,x,x,0
NS(=O)(=O)c1ccc(CCNC(=O)CN2CCN(c3ccccc3O)CC2)cc1,8,3,-2,4,-8,44*
CCC(=O)N(C)C[C@@H]1Oc2ncc(-c3ccc(C#N)cc3)cc2C(=O)N([C@@H](C)CO)C[C@@H]1C,x,x,x,x,x,0
COc1cccc(Nc2nc(-c3ccc(O)cc3)cs2)c1,-4,1,23*,2,2,x
COCC(=O)N1C[C@H]2[C@@H](c3ccccc31)[C@@H](CO)N2C(=O)Nc1ccccc1F,x,x,x,x,x,0
CCCCN1C2=NCCCN2c2ccccc21,-3,-1,x,-29,-1,x
O=C(C1CCOCC1)N1CC(=O)N2[C@H](C1)[C@@H](c1ccc(/C=C/c3ccccc3)cc1)[C@@H]2CO,x,x,x,x,x,0
CCOC(=O)c1cc(C)n(S(=O)(=O)c2ccc(C)cc2)c1C,-25,6,14*,6,-2,x
Cc1cc(=O)c2ccccc2n1Cc1ccccc1,-3,3,2,0,6,44*
O=C(c1ccncc1)N1C[C@@H]2[C@H](c3ccccc31)[C@@H](CO)N2C(=O)Nc1ccccc1Cl,x,x,x,x,x,0
CO[C@@H]1CN(C)C(=O)c2cc(NC(=O)c3cccc(F)c3)ccc2OC[C@H](C)N(C)C[C@H]1C,x,x,x,x,x,0
N#Cc1cccc(-c2ccc([C@H]3[C@H]4CN(C(=O)Nc5cccc(F)c5)CCCCN4[C@H]3CO)cc2)c1,x,x,x,x,x,0
CCOc1ccc(C(=O)NC(=S)Nc2cccc(NC(=O)c3ccco3)c2)cc1[N+](=O)[O-],13,15,16*,-9,0,0
COc1ccc(C(=O)Nc2cc(OC)c(Cl)cc2OC)cc1,-14,-4,1,12,-1,0
SMILES,NS3 helicase inh,EBNA-1 inhibitor,NR3A LBD binder,ZTA counter,FID counter,FGF22 binding
O=C(CSc1nc(-c2ccc(Cl)cc2)[nH]c(=O)n1)Nc1cccc(Cl)c1,21,-14,12*,-4,-20,0
CO[C@@H]1CN(C)C(=O)c2cc(NC(=O)C3CCC3)ccc2OC[C@@H](C)N(Cc2ccncc2)C[C@@H]1C,x,x,x,x,x,-1
O=C(CSc1nnc(-c2cccs2)n1-c1ccccc1)N1CCCC1,-2,2,11*,-12,-30,x
COc1ccc(NC(=O)Cn2nnc(C(=O)NCc3ccc(C)cc3)c2N)cc1Cl,-6,21,17*,6,-13,0
S=C(NCCC(c1ccccc1)c1ccccc1)Nc1cccc(Cl)c1,-7,-7,16*,-6,-8,x
CCOc1ccc(NC(=O)CSc2nnc(Cn3cnc([N+](=O)[O-])n3)n2CC)cc1,-12,-14,-1,-1,-9,43*
C/C(=N\NC(=O)COc1ccccc1)c1ccc(O)cc1,1,-9,13*,-9,-8,43
CSc1ccc(NC(=O)CSc2nc3[nH]c(=O)cc(O)c3s2)cc1,x,x,14*,4,x,0
NC(=O)C1CCN(c2oc(-c3ccccc3F)nc2S(=O)(=O)c2ccc(Cl)cc2)CC1,-4,3,4,-4,-14,x
COC(=O)c1ccc(NC(=O)COc2ccc([N+](=O)[O-])cc2)cc1,7,25,3,-2,-1,0
Cc1noc(C)c1NC(=O)Nc1ccc2c(c1)C(=O)N([C@H](C)CO)C[C@H](C)[C@H](CN(C)CC1CC1)OCCCC[C@H](C)O2,x,x,x,x,x,0
Cc1ccccc1NC(=O)CN1CCN(C)CC1,4,-4,-1,-17,3,-1
COC(=O)c1cc(NC(=O)Nc2ccccc2)ccc1Cl,-7,-10,39*,-20,-5,0
C[C@@H]1CN([C@@H](C)CO)C(=O)c2cc(NS(C)(=O)=O)ccc2O[C@@H]1CN(C)Cc1ccc(C(=O)Nc2ccccc2N)cc1,x,x,x,x,x,0
C[C@@H]1CN([C@@H](C)CO)C(=O)Cc2cc(NC(=O)Nc3ccc(F)cc3)ccc2O[C@H]1CN(C)C(=O)Nc1ccc2c(c1)OCO2,x,x,x,x,x,0
CC[n+]1c(/C=C/N(C)c2ccccc2)oc2ccc(Cl)cc21,18,1,-2,6,1,0
Cc1ccc(S(=O)(=O)N(C)C[C@@H]2OCCCC[C@@H](C)Oc3ccc(NC(=O)Nc4ccccc4)cc3C(=O)N([C@H](C)CO)C[C@H]2C)cc1,x,x,x,x,x,1
COc1cccc(NC(=O)COC(=O)/C=C/c2ccc(Cl)cc2Cl)c1,-4,39*,5,9,-7,0
Nc1ccc(N2CCCCC2)c(S(=O)(=O)Nc2ccccc2Cl)c1,-4,1,-5,-2,-19,0
COc1cccc(-c2noc(-c3cccs3)n2)c1,-10,-3,0,0,7,x
CCOc1ccc(NC(=O)c2ccccc2OC)cc1,0,3,-1,-3,-6,x
CCN(C[C@H]1N[C@@](CC)(C(=O)OC)[C@H]2C(=O)N(C)C(=O)[C@@H]12)S(=O)(=O)c1ccc(C(C)(C)C)cc1,x,x,18*,x,x,0
CN(CC(=O)Nc1ccc(F)c(F)c1F)C(=O)c1cc(-c2ccncc2)nc2ccccc12,x,-3,-3,12,x,0
CCS(=O)(=O)NCC[C@H]1CC[C@@H](NS(=O)(=O)c2ccccc2C)[C@@H](CO)O1,x,x,x,x,x,0
